Measured values reported in ChEMBL document CHEMBL2163244, “Structure-guided design, synthesis and biological evaluation of novel DNA ligase inhibitors with in vitro and in vivo anti-staphylococcal activity” (Bioorg Med Chem Lett, 2012).
≈ marks a conversion by molar mass, not a printed value. Calls of active or inactive are those of the source. The calls are words filed in the database; no cut-off is given here.

How the values were obtained:
[1] = biological target: T1, Dihydrofolate reductase (Homo sapiens) (UniProt P00374); test: Inhibition of human DHFR
T1 sequence (whole entry): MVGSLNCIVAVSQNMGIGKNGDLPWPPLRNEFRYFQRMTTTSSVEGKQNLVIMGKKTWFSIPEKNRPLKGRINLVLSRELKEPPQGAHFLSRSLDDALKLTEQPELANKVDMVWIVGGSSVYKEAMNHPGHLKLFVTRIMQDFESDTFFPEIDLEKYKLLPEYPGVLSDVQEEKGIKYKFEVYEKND

[2] = biological target: DNA ligase 1 (Homo sapiens) (UniProt P18858); test: Inhibition of human DNA Ligase 1
Haemophilus influenzae = test: Antibacterial activity against wild type Haemophilus influenzae A921 by CLSI dilution method; format: functional
Staphylococcus aureus = test: Antibacterial activity against wild type Staphylococcus aureus ATCC 29213 by CLSI dilution method; format: functional
[3] = Inhibition of Streptococcus pneumoniae NAD-dependent DNA ligase assessed as equilibrium dissociation constant
[4] = Inhibition of Escherichia coli NAD-dependent DNA ligase
Streptococcus pneumoniae = test: Antibacterial activity against wild type Streptococcus pneumoniae A-216 by CLSI dilution method; format: functional
Escherichia coli [5] = test: Antibacterial activity against tolC/rfaC-deficient Escherichia coli; format: functional
Escherichia coli [6] = test: Antibacterial activity against tolC/rfaC-deficient Escherichia coli harboring ligA251 mutant; format: functional
Method in brief: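 MIC read-out. The E. coli strain carries only the ligA251 allele (L15F exchange), which gives more than 20-fold reduced ligation activity and sensitizes it to LigA inhibitors.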

DNA ligase = DNA ligase (Staphylococcus aureus, UniProt Q9AIU7); test: Inhibition of Staphylococcus aureus NAD-dependent DNA ligase
Escherichia coli [7] = test: Antibacterial activity against tolC/rfaC-deficient Escherichia coli harboring ligA251 mutant and pECLigA; format: functional
Method in brief: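 MIC read-out. The strain is the isogenic ligA251 E. coli strain, over-producing wild-type LigA from plasmid pECLigA, which gives high ligation activity.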

Sequence of DNA ligase 1 (Homo sapiens) (P18858 whole entry): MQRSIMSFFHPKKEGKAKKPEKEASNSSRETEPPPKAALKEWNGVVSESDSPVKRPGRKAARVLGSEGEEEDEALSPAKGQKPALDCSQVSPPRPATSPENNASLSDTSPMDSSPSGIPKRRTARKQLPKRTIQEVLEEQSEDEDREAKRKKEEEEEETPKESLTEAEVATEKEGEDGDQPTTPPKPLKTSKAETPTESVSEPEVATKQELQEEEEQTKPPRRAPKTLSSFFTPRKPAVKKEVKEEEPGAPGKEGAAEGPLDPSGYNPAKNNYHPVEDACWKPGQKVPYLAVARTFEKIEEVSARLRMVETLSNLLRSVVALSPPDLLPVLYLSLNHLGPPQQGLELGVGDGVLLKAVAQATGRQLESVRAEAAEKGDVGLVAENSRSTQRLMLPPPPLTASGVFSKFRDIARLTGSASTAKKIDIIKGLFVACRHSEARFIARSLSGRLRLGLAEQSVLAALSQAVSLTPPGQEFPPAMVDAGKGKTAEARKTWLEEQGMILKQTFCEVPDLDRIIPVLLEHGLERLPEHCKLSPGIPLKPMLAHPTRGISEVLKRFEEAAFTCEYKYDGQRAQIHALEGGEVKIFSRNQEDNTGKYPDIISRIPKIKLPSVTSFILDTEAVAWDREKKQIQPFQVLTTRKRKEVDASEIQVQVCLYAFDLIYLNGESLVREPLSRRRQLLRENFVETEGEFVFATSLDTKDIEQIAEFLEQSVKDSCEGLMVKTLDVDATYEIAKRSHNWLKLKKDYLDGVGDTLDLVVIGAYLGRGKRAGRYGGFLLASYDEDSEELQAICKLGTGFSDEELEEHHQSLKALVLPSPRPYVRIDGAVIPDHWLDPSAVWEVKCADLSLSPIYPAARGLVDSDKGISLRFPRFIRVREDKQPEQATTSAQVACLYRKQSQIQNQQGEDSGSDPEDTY
Sequence of DNA ligase (Q9AIU7 whole entry): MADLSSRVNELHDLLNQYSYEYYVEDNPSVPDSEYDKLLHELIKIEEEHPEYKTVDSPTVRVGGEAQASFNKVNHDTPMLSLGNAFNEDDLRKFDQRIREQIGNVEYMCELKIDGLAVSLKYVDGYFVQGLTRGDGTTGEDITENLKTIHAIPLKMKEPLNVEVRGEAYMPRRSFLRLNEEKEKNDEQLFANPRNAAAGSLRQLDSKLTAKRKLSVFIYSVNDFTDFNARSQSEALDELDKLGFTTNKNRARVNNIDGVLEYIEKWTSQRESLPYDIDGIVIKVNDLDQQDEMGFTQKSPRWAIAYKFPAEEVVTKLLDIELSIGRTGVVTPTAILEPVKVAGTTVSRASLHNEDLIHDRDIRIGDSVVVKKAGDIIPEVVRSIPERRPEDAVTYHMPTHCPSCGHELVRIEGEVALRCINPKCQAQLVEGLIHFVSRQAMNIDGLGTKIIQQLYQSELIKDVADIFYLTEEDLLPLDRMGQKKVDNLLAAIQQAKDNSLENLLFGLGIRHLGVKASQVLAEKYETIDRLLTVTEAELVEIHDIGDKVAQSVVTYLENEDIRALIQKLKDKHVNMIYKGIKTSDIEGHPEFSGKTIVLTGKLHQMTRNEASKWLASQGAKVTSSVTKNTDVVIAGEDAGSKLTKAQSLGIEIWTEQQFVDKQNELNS

Row | SMILES | inhibition [1] | inhibition [2] | MIC (Haemophilus influenzae) | MIC (Staphylococcus aureus) | Kd [3] | IC50 [4] | MIC (Streptococcus pneumoniae) | MIC (Escherichia coli [5]) | MIC (Escherichia coli [6]) | IC50 (DNA ligase) | MIC (Escherichia coli [7])
1 | CC(C)c1cc2cc(C(N)=O)c(N)nc2nc1C(F)(F)F | inactive | inactive | 8 µg/mL (≈ 26.8 µM) | 16 µg/mL (≈ 53.6 µM) | 152 nM | 800 nM | > 16 µg/mL | > 16 µg/mL | 1 µg/mL (≈ 3.35 µM) |  | 
2 | Cc1cc(C(F)(F)F)nc2nc(N)c(C(N)=O)cc12 | inactive | inactive | 0.5 µg/mL (≈ 1.85 µM) | 8 µg/mL (≈ 29.6 µM) | 48 nM | 500 nM | > 16 µg/mL | 4 µg/mL (≈ 14.8 µM) | 0.25 µg/mL (≈ 0.925 µM) |  | 
3 | NC(=O)c1cc2c(-c3ccccc3)cc(C(F)(F)F)nc2nc1N | inactive | inactive | 8 µg/mL (≈ 24.1 µM) | > 16 µg/mL | 237 nM | 2500 nM | > 16 µg/mL | 32 µg/mL (≈ 96.3 µM) | 0.5 µg/mL (≈ 1.5 µM) |  | 
4 | NC(=O)c1cc2cc(C3CC3)c(C(F)(F)F)nc2nc1N | inactive | inactive | 0.5 µg/mL (≈ 1.69 µM) | 1 µg/mL (≈ 3.38 µM) | 83 nM | 400 nM | 16 µg/mL (≈ 54 µM) | 2 µg/mL (≈ 6.75 µM) | 0.125 µg/mL (≈ 0.422 µM) |  | 
5 | NC(=O)c1cc2cc(Br)c(C3CCCC3)nc2nc1N | inactive | inactive | > 16 µg/mL | > 16 µg/mL | 184 nM | 500 nM | > 16 µg/mL | > 16 µg/mL | 4 µg/mL (≈ 11.9 µM) |  | 
6 | C=CCc1c(Cl)nc2nc(N)c(C(N)=O)cc2c1C | inactive | inactive | 4 µg/mL (≈ 14.5 µM) | 8 µg/mL (≈ 28.9 µM) | 116 nM | 800 nM | > 16 µg/mL | 8 µg/mL (≈ 28.9 µM) | 0.125 µg/mL (≈ 0.452 µM) |  | 
7 | Nc1cc(-c2nc3ccccc3[nH]2)n[nH]c1=O |  |  |  |  | 20000 nM | > 25000 nM |  | > 16 µg/mL | 8 µg/mL (≈ 35.2 µM) | 2500 nM | 16 µg/mL (≈ 70.4 µM)
8 | CC(C)(C)c1nc2nc(N)c(C(N)=O)cc2cc1Br | inactive | inactive | 2 µg/mL (≈ 6.19 µM) | 4 µg/mL (≈ 12.4 µM) | 77 nM | 300 nM | 8 µg/mL (≈ 24.8 µM) | 8 µg/mL (≈ 24.8 µM) | 0.25 µg/mL (≈ 0.774 µM) |  | 
9 | Cc1cc2cc(C(N)=O)c(N)nc2nc1C(F)(F)F | inactive | inactive | 0.25 µg/mL (≈ 0.925 µM) | 4 µg/mL (≈ 14.8 µM) | 48 nM | 500 nM | 8 µg/mL (≈ 29.6 µM) | 0.5 µg/mL (≈ 1.85 µM) | 0.063 µg/mL (≈ 0.233 µM) |  | 
